According to ChEMBL document CHEMBL3813612, “Carolignans from the Aerial Parts of Euphorbia sikkimensis and Their Anti-HIV Activity” (J Nat Prod, 2016):

Columns and labels:
[1] = test system: Human immunodeficiency virus 1; assay: Antiviral activity against HIV1 NL4-3 infected in human MT4 cells assessed as reduction in viral replication measured on day 3 post infection by luciferase reporter gene assay; type: functional, organism-based
MT4 = assay: Cytotoxicity against human MT4 cells assessed as reduction in cell viability after 3 days by CytoTox-Glo assay; type: cell-based; conditions: mt4, 72 h
In short: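 MT4 cells were cultured with various compound concentrations for 3 days. Viability was read by the CytoTox-Glo assay following the manufacturer's protocol. CC50 is the concentration giving a 50% reduction in cell viability.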

[2] = Selectivity index, ratio of CC50 for human MT4 cells to EC50 for HIV1 NL4-3 infected in human MT4 cells; type: toxicity, cell-based; conditions: read-out: Ratio CC50/EC50
[3] = Human immunodeficiency virus 1, NL4-3, MT4, 72 h

Structure (SMILES): COc1cc(/C=C/C(=O)OCCCc2ccc(O[C@@H](COC(=O)/C=C/c3ccc(O)c(OC)c3)[C@H](OC)c3ccc(O)c(OC)c3)c(OC)c2)ccc1O (stereo in doubt; 1a)
- EC50 [1, 3]: 6.3 µM
- CC50 (MT4; 72 h): 21 µM
- selectivity ratio [2]: 3.3

Structure (SMILES): COc1cc(/C=C/C(=O)OCCCc2ccc(O[C@H](COC(=O)/C=C/c3ccc(O)c(OC)c3)[C@@H](OC)c3ccc(O)c(OC)c3)c(OC)c2)ccc1O (stereo in doubt; 1b)
- EC50 [1, 3]: 5.3 µM
- CC50 (MT4; 72 h): 17 µM
- selectivity ratio [2]: 3.2

Structure (SMILES): COc1cc(/C=C/C(=O)OCCCc2ccc(O[C@H](COC(=O)/C=C/c3ccc(O)c(OC)c3)[C@@H](OC)c3ccc(O)c(OC)c3)c(OC)c2)ccc1O (stereo in doubt; 2a)
- EC50 ([1]; mt4): > 10 µM

Structure (SMILES): CCOC(=O)/C=C/c1ccc(O)c(OC)c1 [ETHYL FERULATE]
- EC50 [1, 3]: > 10 µM
- CC50 (MT4): > 10 µM

Structure (SMILES): COc1cc(/C=C/C(=O)O)ccc1O [FERULATE]
- EC50 [1, 3]: > 10 µM
- CC50 (MT4): > 10 µM

Structure (SMILES): Cc1cn([C@H]2C[C@H](N=[N+]=[N-])[C@@H](CO)O2)c(=O)[nH]c1=O [ZIDOVUDINE]
- CC50 (MT4): > 0.1 µM
